Screening results deposited in PubChem by several laboratories.
Compounds with a hit are over-represented: about 1.8% of the library has one in this group of screens.
CXCR6 block: CXCR6 receptor inhibitors, primary screen, cell-based, beta-arrestin, luminescence, CHO-K1 PathHunter, 1536-well; C-X-C chemokine receptor type 6 (Homo sapiens), O00574; 0.36% of 360,000 active; AID 602244, 2012; inhibition, % at 20 µM; in the data active means inhibition above about 34%, passing the limit was not always enough;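 further: antagonist mode with CXCL16 agonist at 10 nM final; 0% = 10 nM CXCL16 with DMSO and 100% = unstimulated wells without agonist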
Target sequence (O00574 whole entry, looked up): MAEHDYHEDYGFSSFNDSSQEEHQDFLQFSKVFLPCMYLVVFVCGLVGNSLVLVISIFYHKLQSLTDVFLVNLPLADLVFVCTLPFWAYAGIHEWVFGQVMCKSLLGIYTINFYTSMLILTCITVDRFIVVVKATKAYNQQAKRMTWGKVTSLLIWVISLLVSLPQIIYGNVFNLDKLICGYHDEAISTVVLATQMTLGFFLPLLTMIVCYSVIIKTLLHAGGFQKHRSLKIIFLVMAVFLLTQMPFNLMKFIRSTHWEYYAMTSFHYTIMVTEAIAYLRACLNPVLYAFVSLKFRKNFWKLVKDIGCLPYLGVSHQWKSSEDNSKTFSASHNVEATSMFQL
APJ antag: antagonists of human apelin receptor APJ, primary screen, CHO-K1 cells, beta-arrestin complementation, luminescence. AID 2521, 2010. inhibition, % at 20 µM. 0.32% of 330,000 active. P35414;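 active means inhibition above about 40% at 20 µM, limit read from the data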;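 further: cells challenged with 10 nM apelin-13 agonist together with compound; plate controls were apelin-13 plus DMSO wells for no effect and DMSO wells lacking apelin-13 for full effect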
EBI2 antag: EBI2 receptor antagonists, beta-arrestin recruitment, primary screen, cell-based, luminescence, 7a,25-OHC stimulation, uHTS; 7a,25-OHC stimulated; inhibition, % at 5 µM; 0.81% of 360,000 active; in the data active means inhibition above about 38%;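 further: enzyme fragment complementation signal reports receptor beta-arrestin coupling in cells; 0% = agonist plus DMSO wells and 100% = wells without agonist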
CCR6 antag: CCR6 receptor antagonists, primary screen, cell-based, CHO-K1, luminescence, beta-arrestin, uHTS. inhibition, % at 20 µM. 0.49% of 340,000 active. CHO-K1 CCR6 PathHunter beta-arrestin, CCL20-stimulated. C-C chemokine receptor type 6 (Homo sapiens), P51684. AID 493098, 2011;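 active means compounds whose inhibition of the agonist-driven luminescence signal at 20 µM reaches about 50%, limit read from the data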;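 further: cells stimulated with CCL20 at 14 nM final; plate controls were DMSO with CCL20 for no effect and DMSO without agonist for full effect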
Target sequence (P51684 whole entry, looked up): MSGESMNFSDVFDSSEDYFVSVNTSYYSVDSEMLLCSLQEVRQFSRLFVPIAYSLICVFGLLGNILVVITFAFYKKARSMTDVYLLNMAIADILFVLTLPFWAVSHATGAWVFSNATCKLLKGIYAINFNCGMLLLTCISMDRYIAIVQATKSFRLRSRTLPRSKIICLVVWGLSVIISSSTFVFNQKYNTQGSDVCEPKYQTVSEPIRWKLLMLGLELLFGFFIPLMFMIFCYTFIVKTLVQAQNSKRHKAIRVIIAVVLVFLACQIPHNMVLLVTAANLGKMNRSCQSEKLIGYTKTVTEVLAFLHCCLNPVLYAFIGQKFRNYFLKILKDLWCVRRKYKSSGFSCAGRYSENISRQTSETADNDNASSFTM
APJ ag: agonists of human apelin receptor APJ, primary screen, CHO-K1 cells, PathHunter beta-arrestin, luminescence; 0% DMSO wells, 100% apelin; activation, % at 20 µM; 0.11% of 330,000 active;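 active means activation more than six SD over the plate average, tested at 20 µM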;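 further: 0% = DMSO alone and 100% = apelin-13 at 10 nM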
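Test system: CHO-K1 APJ beta-arrestin complementation cell line | Compound: Single test compound dose, 20 µM final, 1% DMSO | Incubation: Compound 90 min 25 °C, reagent 1 h | Measured by: beta-gal luminescence | Read-out basis: APJ–arrestin association signal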
B2AR ag: beta2AR agonists driving receptor internalization, primary screen, cell-based, FAP fluorogen, flow cytometry | Am2.2-beta2AR cells | response, % (concentration not given with the values) | Beta-2 adrenergic receptor (Homo sapiens), P07550 | 0.43% of 340,000 active;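 active means response above a set limit, near 3 SD of response in nonfluorescent compounds, cut at about 42% in these data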
EBI2 antag conf: EBI2 antagonist hit retest, beta-arrestin, confirmation, cell-based, single concentration, luminescence, 7a,25-OHC stimulation; shares compounds with EBI2 antag; 29% of 2,400 active; 7a,25-OHC antagonism; inhibition, % at 5 µM;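 active means inhibition of at least 50%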
EBI2 agonist: EBI2 agonist activity of antagonist hits, confirmation, counter-screen for EBI2 antagonist project, cell-based, single concentration, agonist mode, luminescence; shares compounds with EBI2 antag; EBI2-expressing cells, 60 min; 0% vehicle, 100% 7α,25-dihydroxycholesterol control; activation, % at 5 µM; 2,400 tested, under 10 active; AID 652000, 2013;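 active means activation of at least 50%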
bGal counter: E. coli beta-galactosidase enzyme inhibition, confirmation, counter-screen for EBI2 antagonist project, biochemical, luminescence, single concentration; shares compounds with EBI2 antag; purified beta-galactosidase, luminescent Galacton Star, 15 min; inhibition, % at 5 µM; 1% of 2,400 active;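 active means replicate-average signal at least 3 plate SD below neutral wells, shown as high inhibition, flagging enzyme-inhibiting false positives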;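 further: 0% = DMSO wells with enzyme and 100% = wells lacking enzyme; higher means stronger loss of beta-gal luminescence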
An asterisk follows results filed as active; · = not tested or not shown.

SMILES	CXCR6 block	APJ antag	EBI2 antag	CCR6 antag	APJ ag	B2AR ag	EBI2 antag conf	EBI2 agonist	bGal counter
Cc1nc2ccccc2c2oc(C(=O)N3CCC(N4CCCCC4)CC3)cc12	-3.4	16.2	26.9	4.8	0.2	-9.0	·	·	·
COc1ccccc1CC(=O)N(Cc1ccccc1)c1ccc(C)cc1	2.5	2.8	15.2	16.0	-6.1	-3.4	·	·	·
N#CCCN(Cc1ccccc1)C(C(=O)NC1CCCCC1)c1cc2ccccc2o1 (configuration not stated)	8.8	·	17.1	·	·	·	·	·	·
COc1ccc(C(=O)Cn2c(C(=O)/C=C/c3ccccc3)nc3ccccc32)cc1	23.3	2.8	53.1*	30.0	-2.7	17.7	46.7	0.4	6.0
COc1ccc(OCC(O)CN2CCC(CN3C(=O)c4cccc5cccc(c45)C3=O)CC2)cc1 (configuration not stated)	-13.7	2.6	43.7*	22.4	-5.6	13.6	20.4	0.9	6.2
CC1(C)C(c2ccccc2)=NC(c2ccccc2)N1O (configuration not stated)	14.3	8.5	-1.2	40.0	-3.1	3.0	·	·	·
Cc1ccc(C2(c3ccccc3)NC(=O)N(CC(=O)NC3(C#N)CCCC3)C2=O)cc1C (configuration not stated)	3.2	7.5	4.0	13.9	-3.7	-1.6	·	·	·
Nc1nnc(SCC(=O)NNC(=O)c2ccc(F)cc2)s1	2.4	-0.5	-15.7	3.3	-2.8	-4.8	·	·	·
FC(F)(F)Oc1ccccc1C(c1nnnn1C1CCCC1)N1CCN(C/C=C/c2ccccc2)CC1 (configuration not stated)	23.9	·	64.5*	·	·	·	39.4	-1.3	-8.2
COc1ccc(NC(=O)c2ccc(CN3CCN(c4ccccc4)CC3)cc2)cc1	5.1	8.5	60.6*	-12.4	-1.2	5.1	22.7	1.5	8.3
c1ccc2c(c1)OCC(c1csc3ncnc(N4CCCC4)c13)O2 (configuration not stated)	-8.5	-16.2	18.4	15.8	0.6	-6.2	·	·	·
O=C(O)c1cccc(N2C(=O)C=CC2=O)c1	-2.2	·	-4.7	·	·	·	·	·	·
CCOC(=O)c1cnn(-c2nc(-c3ccc(C)cc3)cs2)c1C(F)(F)F	-3.8	·	45.0*	9.9	·	0.1	3.0	0.2	-7.4
Cc1cc2nc(-c3ccc(SCc4ccc(C#N)cc4)nc3)[nH]c2cc1C	-5.9	-6.9	56.1*	-5.5	8.6	2.6	40.5	0.2	-9.0
CC(C)n1nccc1NC(=O)COC(=O)c1ccc(NC(N)=O)cc1	5.0	8.1	-18.3	-10.3	-0.8	3.9	·	·	·
O=C(c1ccc2ccccc2c1)N1CCN(c2ccc(O)cc2)CC1	5.4	-15.2	57.0*	8.0	0.1	-6.2	26.0	-1.4	-10.8
C=CCOC1COC2C(OCC=C)COC12 (configuration not stated)	4.8	·	2.9	-3.8	·	6.1	·	·	·
COc1cc2nc(CN3CCN(S(=O)(=O)c4ccccc4)CC3)[nH]c(=O)c2cc1OC	-16.6	11.3	46.6*	3.4	-0.9	0.0	22.8	-0.9	-8.5
CCOc1cc(/C=N/N2CCN(Cc3ccccc3)CC2)ccc1O	-2.1	-7.4	-7.5	5.3	0.5	-3.8	·	·	·
Cc1ccc(-c2cc(C(=O)N3CCCc4ccccc43)c3ccccc3n2)cc1	2.1	-4.3	10.3	14.4	-6.5	5.5	·	·	·
CC1CCN(C(=O)/C(=C/c2ccccc2Cl)c2ccccc2)CC1	2.0	5.1	-0.7	7.9	-1.1	1.6	·	·	·
CC(C)C[C@@H](CN1CCC[C@@H]1CN1C(=S)NC[C@@H]1Cc1ccccc1)N1C[C@H](Cc2ccc(O)cc2)N(CCc2ccccc2)C1=S	-1.4	·	37.5*	·	·	·	5.1	1.0	6.8
Cc1ccc(/C=C/C(=O)N2CCN(c3cccc(C(F)(F)F)c3)CC2)cc1	1.4	-8.5	83.1*	9.2	0.6	-9.0	76.1*	1.4	-2.7
CC1=CC(=O)C(C(C)=Nc2ccccc2[N+](=O)[O-])C(=O)O1 (configuration not stated)	1.5	·	3.5	1.9	·	-2.4	·	·	·
Cc1ccc2c(c1)[C@H]1[C@H](CO2)[C@H](c2ccccc2)[C@]2(C)C(=O)N(Cc3ccc(Cl)cc3)CC(=O)N12	8.2	-2.4	47.8*	13.7	-2.6	2.2	30.8	-1.3	-9.2
SMILES	CXCR6 block	APJ antag	EBI2 antag	CCR6 antag	APJ ag	B2AR ag	EBI2 antag conf	EBI2 agonist	bGal counter
CC1(C(=O)Nc2ccc(Cl)c(C(F)(F)F)c2)Cc2c(-c3ccc(C(N)=O)cc3)ccnc2O1 (configuration not stated)	-5.6	·	4.5	·	·	·	·	·	·
O=C(Cn1cc2c(n1)CCCC2)NCc1cccs1	-1.8	-40.2	-4.4	1.0	-3.3	-0.6	·	·	·
N#Cc1ccc(OCC(=O)N2CCN(S(=O)(=O)c3cccc(Cl)c3)CC2)cc1	-6.0	-9.7	53.6*	7.0	-1.5	3.5	21.0	0.9	8.4
COc1cc(/C=N/NC(=O)COc2ccc(Cl)cc2)ccc1OS(=O)(=O)c1ccc(C)cc1	-3.4	-20.6	42.4*	9.2	6.6	4.1	4.6	-1.3	-6.3
COC[C@H]1CCCN1[C@H]1CS(=O)(=O)N[C@@H]1COCc1ccccc1	2.5	·	-0.1	·	·	·	·	·	·
O=C(c1ccc(Cl)cc1)N1CCC(O)(CSc2ccc(Cl)cc2Cl)CC1	-15.6	-16.1	65.5*	-7.8	1.4	8.0	55.7*	0.6	12.3
CCCCc1ncc(CN2CCN(Cc3ccc(C)cc3)C(CCO)C2)[nH]1 (configuration not stated)	-2.1	3.8	-4.8	3.2	-1.3	-4.3	·	·	·
CC12CCC(C)(O1)C1C(=O)N(c3nccs3)C(=O)C12 (configuration not stated)	8.0	·	1.0	5.2	·	4.3	·	·	·
COc1ccc(OC)c(S(=O)(=O)N2CCN(CC(O)COc3ccccc3)CC2)c1 (configuration not stated)	-3.4	15.6	46.3*	11.4	-2.8	4.9	7.7	0.8	10.4
CC1(C(=O)NS(=O)(=O)Cc2ccccc2)CCN1C(=O)Cc1cc(F)ccc1F (configuration not stated)	7.3	·	-4.2	·	·	·	·	·	·
